{
  "source": "ChEMBL document CHEMBL1142492",
  "about": "(J Med Chem, 2008)",
  "key": {"[1]": {"target": "Serine/threonine-protein kinase pim-2 (Homo sapiens) (UniProt Q9P1W9)", "sequence (Q9P1W9 whole entry, looked up)": "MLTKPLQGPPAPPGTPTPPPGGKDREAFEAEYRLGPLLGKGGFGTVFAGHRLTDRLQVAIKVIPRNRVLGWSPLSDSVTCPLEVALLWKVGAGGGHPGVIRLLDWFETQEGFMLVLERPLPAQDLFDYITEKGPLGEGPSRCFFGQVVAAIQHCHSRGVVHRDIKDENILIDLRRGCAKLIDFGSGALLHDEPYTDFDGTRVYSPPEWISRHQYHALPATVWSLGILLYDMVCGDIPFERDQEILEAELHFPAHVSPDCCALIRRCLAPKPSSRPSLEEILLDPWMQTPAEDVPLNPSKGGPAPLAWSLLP", "experiment": "Inhibition of PIM2 at 3 uM"}, "[2]": {"target": "cAMP-dependent protein kinase catalytic subunit beta (Homo sapiens) (UniProt P22694)", "experiment": "Inhibition of PKAC-beta at 3 uM"}, "[3]": {"target": "SRSF protein kinase 2 (Homo sapiens) (UniProt P78362)", "experiment": "Inhibition of SRPK2 at 3 uM"}, "[4]": {"target": "Tyrosine-protein kinase Tec (Homo sapiens) (UniProt P42680)", "sequence (P42680 whole entry)": "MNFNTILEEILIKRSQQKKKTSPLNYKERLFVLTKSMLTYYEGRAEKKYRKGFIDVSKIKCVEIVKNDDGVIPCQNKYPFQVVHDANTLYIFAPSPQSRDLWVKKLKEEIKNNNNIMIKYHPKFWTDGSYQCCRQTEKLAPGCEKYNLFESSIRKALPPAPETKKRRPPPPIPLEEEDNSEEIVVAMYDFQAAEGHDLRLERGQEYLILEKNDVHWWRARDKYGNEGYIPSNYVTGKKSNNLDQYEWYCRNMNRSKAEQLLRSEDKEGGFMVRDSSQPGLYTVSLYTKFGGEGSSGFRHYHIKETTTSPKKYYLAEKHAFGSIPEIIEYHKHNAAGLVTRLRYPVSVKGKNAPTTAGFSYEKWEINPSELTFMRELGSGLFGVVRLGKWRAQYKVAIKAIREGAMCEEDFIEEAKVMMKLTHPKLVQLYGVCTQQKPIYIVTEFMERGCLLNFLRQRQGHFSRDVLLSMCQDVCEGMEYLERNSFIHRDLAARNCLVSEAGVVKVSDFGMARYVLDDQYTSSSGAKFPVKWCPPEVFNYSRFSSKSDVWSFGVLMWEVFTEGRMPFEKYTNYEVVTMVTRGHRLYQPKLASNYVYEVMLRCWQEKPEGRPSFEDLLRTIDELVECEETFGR", "experiment": "Inhibition of TEC at 3 uM"}, "[5]": {"target": "Dual specificity protein kinase TTK (Homo sapiens) (UniProt P33981)", "experiment": "Inhibition of TTK at 3 uM"}, "[6]": {"target": "Vascular endothelial growth factor receptor 1 (Homo sapiens) (UniProt P17948)", "experiment": "Inhibition of FLT1 at 3 uM", "procedure,_shortened": "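Single-concentration kinase panel scoring: each value is the percentage of enzyme activity remaining relative to a DMSO-only control. An activity statistically indistinct from DMSO control was scored \"no hit\".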"}, "[7]": {"target": "MAP/microtubule affinity-regulating kinase 4 (Homo sapiens) (UniProt Q96L34)", "experiment": "Inhibition of MARK4 at 3 uM"}, "[8]": {"target": "Dual specificity mitogen-activated protein kinase kinase 6 (Homo sapiens) (UniProt P52564)", "sequence (P52564 whole entry)": "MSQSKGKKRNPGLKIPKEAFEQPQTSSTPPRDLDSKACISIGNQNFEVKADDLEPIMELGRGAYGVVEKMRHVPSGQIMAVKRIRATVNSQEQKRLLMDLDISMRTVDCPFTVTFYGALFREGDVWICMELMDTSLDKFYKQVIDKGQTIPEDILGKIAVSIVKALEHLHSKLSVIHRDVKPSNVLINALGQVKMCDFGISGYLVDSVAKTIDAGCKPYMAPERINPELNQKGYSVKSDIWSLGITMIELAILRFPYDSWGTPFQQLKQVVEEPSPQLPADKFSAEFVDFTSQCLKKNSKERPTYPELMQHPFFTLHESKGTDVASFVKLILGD", "experiment": "Inhibition of MEK6 at 3 uM"}, "[9]": {"target": "Maternal embryonic leucine zipper kinase (Homo sapiens) (UniProt Q14680)", "experiment": "Inhibition of MELK at 3 uM"}, "[10]": {"target": "Serine/threonine-protein kinase 3 (Homo sapiens) (UniProt Q13188)", "sequence (Q13188 whole entry)": "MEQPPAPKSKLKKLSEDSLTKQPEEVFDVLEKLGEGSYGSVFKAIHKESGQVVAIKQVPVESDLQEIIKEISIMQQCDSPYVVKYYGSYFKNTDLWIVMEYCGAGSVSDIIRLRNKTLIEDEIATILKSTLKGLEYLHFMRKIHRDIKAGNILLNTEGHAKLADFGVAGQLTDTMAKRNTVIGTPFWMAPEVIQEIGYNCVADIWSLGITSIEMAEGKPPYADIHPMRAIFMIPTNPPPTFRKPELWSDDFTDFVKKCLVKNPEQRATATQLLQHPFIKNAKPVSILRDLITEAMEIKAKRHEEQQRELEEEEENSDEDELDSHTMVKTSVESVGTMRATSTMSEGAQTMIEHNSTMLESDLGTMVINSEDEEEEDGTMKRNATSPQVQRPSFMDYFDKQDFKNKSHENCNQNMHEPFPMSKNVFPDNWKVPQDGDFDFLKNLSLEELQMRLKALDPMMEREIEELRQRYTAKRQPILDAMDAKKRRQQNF", "experiment": "Inhibition of MST2 at 3 uM"}, "[11]": {"target": "Muscle, skeletal receptor tyrosine-protein kinase (Homo sapiens) (UniProt O15146)", "experiment": "Inhibition of MUSK at 3 uM"}, "[12]": {"target": "Serine/threonine-protein kinase Nek2 (Homo sapiens) (UniProt P51955)", "experiment": "Inhibition of NEK2 at 3 uM"}, "[13]": {"target": "Serine/threonine-protein kinase PAK 3 (Homo sapiens) (UniProt O75914)", "experiment": "Inhibition of PAK3 at 3 uM"}, "[14]": {"target": "Serine/threonine-protein kinase N1 (Homo sapiens) (UniProt Q16512)", "sequence (Q16512 2-942 limits assumed)": "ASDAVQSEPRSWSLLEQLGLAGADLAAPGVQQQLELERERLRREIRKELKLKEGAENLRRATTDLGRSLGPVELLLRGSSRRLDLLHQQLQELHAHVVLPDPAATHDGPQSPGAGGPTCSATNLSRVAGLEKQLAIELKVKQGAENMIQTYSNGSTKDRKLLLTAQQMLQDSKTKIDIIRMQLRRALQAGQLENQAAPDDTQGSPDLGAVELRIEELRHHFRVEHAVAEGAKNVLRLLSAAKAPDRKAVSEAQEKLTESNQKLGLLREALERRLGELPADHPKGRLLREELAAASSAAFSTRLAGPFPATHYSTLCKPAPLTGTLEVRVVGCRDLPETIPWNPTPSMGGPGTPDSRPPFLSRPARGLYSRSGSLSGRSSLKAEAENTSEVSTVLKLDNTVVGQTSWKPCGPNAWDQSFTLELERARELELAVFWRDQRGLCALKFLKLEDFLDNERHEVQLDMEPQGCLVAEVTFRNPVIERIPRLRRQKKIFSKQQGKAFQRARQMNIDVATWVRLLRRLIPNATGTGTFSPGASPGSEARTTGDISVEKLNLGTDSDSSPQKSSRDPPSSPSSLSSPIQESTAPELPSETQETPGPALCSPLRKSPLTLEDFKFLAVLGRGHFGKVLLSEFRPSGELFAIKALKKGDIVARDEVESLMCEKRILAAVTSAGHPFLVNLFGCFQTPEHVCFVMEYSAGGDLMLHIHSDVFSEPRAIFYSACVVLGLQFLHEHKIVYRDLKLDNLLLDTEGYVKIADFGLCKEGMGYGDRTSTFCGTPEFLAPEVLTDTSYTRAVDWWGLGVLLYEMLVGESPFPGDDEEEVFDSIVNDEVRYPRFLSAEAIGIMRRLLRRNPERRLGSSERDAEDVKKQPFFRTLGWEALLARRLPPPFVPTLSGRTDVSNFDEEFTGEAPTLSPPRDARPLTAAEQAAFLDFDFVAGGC", "experiment": "Inhibition of PKN1 at 3 uM"}, "[15]": {"target": "Serine/threonine-protein kinase N2 (Homo sapiens) (UniProt Q16513)", "experiment": "Inhibition of PKN2 at 3 uM"}, "[16]": {"target": "Neuropeptide Y receptor type 1 (Homo sapiens) (UniProt P25929)", "experiment": "Inhibition of human neuropeptide Y Y1 receptor at 3 uM", "procedure,_shortened": "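Counter-screen binding/enzyme panel at single 3 μM, n=2; results as percent inhibition. Species per target as listed (rat NMDA, GABAA sites; human receptors, transporters; rabbit ACE).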"}, "[17]": {"target": "Neuropeptide Y receptor type 2 (Homo sapiens) (UniProt P49146)", "experiment": "Inhibition of human neuropeptide Y Y2 receptor at 3 uM"}, "[18]": {"target": "Atypical kinase COQ8B, mitochondrial (Homo sapiens) (UniProt Q96D53)", "sequence (Q96D53 whole entry)": "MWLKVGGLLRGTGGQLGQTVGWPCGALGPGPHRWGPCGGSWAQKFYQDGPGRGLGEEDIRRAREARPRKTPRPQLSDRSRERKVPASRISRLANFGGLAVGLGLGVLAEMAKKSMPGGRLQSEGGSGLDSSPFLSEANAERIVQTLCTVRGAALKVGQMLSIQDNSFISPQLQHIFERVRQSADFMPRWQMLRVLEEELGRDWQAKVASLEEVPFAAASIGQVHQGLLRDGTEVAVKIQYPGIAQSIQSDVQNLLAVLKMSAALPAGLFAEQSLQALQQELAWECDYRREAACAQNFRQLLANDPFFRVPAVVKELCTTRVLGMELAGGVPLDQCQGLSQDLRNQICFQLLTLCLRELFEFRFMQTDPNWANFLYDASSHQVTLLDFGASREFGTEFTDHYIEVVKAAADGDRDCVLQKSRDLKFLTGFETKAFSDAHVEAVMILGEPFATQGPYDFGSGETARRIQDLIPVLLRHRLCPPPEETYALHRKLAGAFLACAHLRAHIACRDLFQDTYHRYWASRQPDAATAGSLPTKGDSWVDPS", "experiment": "Inhibition of ADCK4 at 3 uM"}, "[19]": {"target": "Serine/threonine-protein kinase B-raf (Homo sapiens) (UniProt P15056)", "sequence (P15056 whole entry)": "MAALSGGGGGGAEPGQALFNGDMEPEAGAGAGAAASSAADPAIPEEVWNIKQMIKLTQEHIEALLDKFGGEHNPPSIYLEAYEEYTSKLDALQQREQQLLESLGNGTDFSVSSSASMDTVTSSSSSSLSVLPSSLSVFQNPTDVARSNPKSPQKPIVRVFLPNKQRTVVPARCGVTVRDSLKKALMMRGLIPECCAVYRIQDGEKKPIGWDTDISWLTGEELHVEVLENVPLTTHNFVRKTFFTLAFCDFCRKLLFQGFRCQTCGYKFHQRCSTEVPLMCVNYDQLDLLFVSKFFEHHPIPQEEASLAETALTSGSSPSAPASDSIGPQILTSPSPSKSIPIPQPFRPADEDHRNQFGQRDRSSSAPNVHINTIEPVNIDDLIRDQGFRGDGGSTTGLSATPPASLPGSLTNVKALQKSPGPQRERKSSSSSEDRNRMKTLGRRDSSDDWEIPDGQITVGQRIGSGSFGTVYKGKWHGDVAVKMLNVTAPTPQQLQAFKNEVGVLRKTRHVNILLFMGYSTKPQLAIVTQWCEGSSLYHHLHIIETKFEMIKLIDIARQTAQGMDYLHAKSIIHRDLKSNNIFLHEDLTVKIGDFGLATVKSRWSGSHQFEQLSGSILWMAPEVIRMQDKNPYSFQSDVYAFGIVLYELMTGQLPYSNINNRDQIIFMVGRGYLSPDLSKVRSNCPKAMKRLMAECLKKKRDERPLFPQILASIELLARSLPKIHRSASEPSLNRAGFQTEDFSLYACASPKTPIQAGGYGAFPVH", "experiment": "Inhibition of BRAF at 3 uM"}, "[20]": {"target": "Dual specificity protein kinase CLK4 (Homo sapiens) (UniProt Q9HAZ1)", "experiment": "Inhibition of CLK4 at 3 uM"}, "[21]": {"target": "Serine/threonine-protein kinase DCLK1 (Homo sapiens) (UniProt O15075)", "sequence (O15075 whole entry)": "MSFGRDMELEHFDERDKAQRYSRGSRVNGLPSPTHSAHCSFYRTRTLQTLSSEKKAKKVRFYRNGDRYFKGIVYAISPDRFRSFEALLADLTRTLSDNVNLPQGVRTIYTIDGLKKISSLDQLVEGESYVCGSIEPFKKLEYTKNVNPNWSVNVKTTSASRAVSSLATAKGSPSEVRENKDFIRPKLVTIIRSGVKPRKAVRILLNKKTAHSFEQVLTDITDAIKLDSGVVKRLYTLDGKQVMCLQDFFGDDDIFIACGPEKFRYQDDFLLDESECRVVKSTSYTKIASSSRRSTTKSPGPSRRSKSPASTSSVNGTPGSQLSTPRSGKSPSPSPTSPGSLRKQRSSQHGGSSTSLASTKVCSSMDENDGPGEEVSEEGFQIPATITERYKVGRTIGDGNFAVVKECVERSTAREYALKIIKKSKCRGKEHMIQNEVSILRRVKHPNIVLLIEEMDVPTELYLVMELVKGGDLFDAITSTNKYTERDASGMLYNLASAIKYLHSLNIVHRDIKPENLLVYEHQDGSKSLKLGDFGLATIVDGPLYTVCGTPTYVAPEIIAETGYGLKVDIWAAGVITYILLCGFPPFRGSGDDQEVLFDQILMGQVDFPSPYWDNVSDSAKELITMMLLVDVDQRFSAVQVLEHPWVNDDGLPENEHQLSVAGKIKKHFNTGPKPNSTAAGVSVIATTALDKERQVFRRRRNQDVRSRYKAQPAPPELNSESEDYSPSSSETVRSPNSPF", "experiment": "Inhibition of DCAMKL1 at 3 uM"}, "Sus scrofa": {"species": "Sus scrofa", "details": "25 uM"}, "Rattus norvegicus [22]": {"species": "Rattus norvegicus", "details": "3 uM"}, "Rattus norvegicus [23]": {"species": "Rattus norvegicus", "details": "3 uM", "remark": "listed apart in the source"}},
  "data": [
    {"smiles": "CN(C)CCOc1cc(-c2cn[nH]c2)ccc1NC(=O)C1COc2ccccc2O1", "note": "(centres undefined) [SR-3677]", "values": [
      {"measurement": "inhibition", "setting": "[1]", "result": "< 10", "unit": "%"},
      {"measurement": "inhibition", "setting": "[2]", "result": "< 10", "unit": "%"},
      {"measurement": "inhibition", "setting": "[3]", "result": "< 10", "unit": "%"},
      {"measurement": "inhibition", "setting": "[4]", "result": "< 10", "unit": "%"},
      {"measurement": "inhibition", "setting": "[5]", "result": "< 10", "unit": "%"},
      {"measurement": "inhibition", "setting": "[6]", "result": "< 10", "unit": "%"},
      {"measurement": "inhibition", "setting": "[7]", "result": "< 10", "unit": "%"},
      {"measurement": "inhibition", "setting": "[8]", "result": "< 10", "unit": "%"},
      {"measurement": "inhibition", "setting": "[9]", "result": "< 10", "unit": "%"},
      {"measurement": "inhibition", "setting": "[10]", "result": "< 10", "unit": "%"},
      {"measurement": "inhibition", "setting": "[11]", "result": "< 10", "unit": "%"},
      {"measurement": "inhibition", "setting": "[12]", "result": "< 10", "unit": "%"},
      {"measurement": "inhibition", "setting": "[13]", "result": "< 10", "unit": "%"},
      {"measurement": "inhibition", "setting": "[14]", "result": "< 10", "unit": "%"},
      {"measurement": "inhibition", "setting": "[15]", "result": "< 10", "unit": "%"},
      {"measurement": "inhibition", "setting": "[16]", "result": -8, "unit": "%"},
      {"measurement": "inhibition", "setting": "[17]", "result": 0, "unit": "%"},
      {"measurement": "inhibition", "setting": "[18]", "result": "< 10", "unit": "%"},
      {"measurement": "inhibition", "setting": "[19]", "result": "< 10", "unit": "%"},
      {"measurement": "inhibition", "setting": "[20]", "result": 90, "unit": "%"},
      {"measurement": "inhibition", "setting": "[21]", "result": "< 10", "unit": "%"},
      {"measurement": "inhibition", "setting": "Sus scrofa", "result": 90, "unit": "%"},
      {"measurement": "inhibition", "setting": "Rattus norvegicus [22]", "result": -4, "unit": "%"},
      {"measurement": "inhibition", "setting": "Rattus norvegicus [23]", "result": 22, "unit": "%"}
    ]}
  ]
}
